Among the data in ChEMBL document CHEMBL1833958, “Anti-AIDS agents 87. New bio-isosteric dicamphanoyl-dihydropyranochromone (DCP) and dicamphanoyl-khellactone (DCK) analogues with potent anti-HIV activity” (Bioorg Med Chem Lett, 2011) are CC50, EC50 and selectivity ratio values, retold here.

The nature of series [1]: Cytotoxicity against human TZM-bl cells assessed as inhibition of cell growth. In kind it is cell-based. In outline:
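Uninfected TZM-bl cells exposed to test samples. CC50 is the concentration inhibiting cell growth by 50%.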

The subject of series [2] is Human immunodeficiency virus 1. Kind of series: Antiviral activity against Human immunodeficiency virus 1 NL4-3 infected in human TZM-bl cells assessed as inhibition of viral replication after 48 hrs by luciferase reporter gene assay. In kind it is functional, organism-based. As to conditions: Human immunodeficiency virus 1, NL4-3, TZM-bl. The method, boiled down:
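Single-round infection of TZM-bl cells with HIV-1 NL4-3 at 200 TCID50, mixed with test samples at eight four-fold serial dilutions in growth medium. After 48 h, medium is removed and luciferase reagent added. Luminescence is then read. EC50 is the concentration giving 50% reduction in RLU versus virus control wells, after background RLU subtraction.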
(In general: A reporter such as luciferase makes a cellular process visible.)

A short description of series [3]: Therapeutic index, ratio of CC50 for human TZM-bl cells to EC50 for HIV1 NL4-3. It is filed as cell-based. Particulars: read-out: Ratio CC50/EC50. The method, boiled down:
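TI calculated as CC50 (uninfected TZM-bl growth inhibition) divided by EC50 (NL4-3 replication inhibition in TZM-bl luciferase reporter assay).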

As a reminder, the CC50 is the concentration giving 50% cytotoxicity. By EC50 is commonly meant the concentration at which the effect is half-maximal.

For `CCc1cc(=O)c2ccc3c(c2o1)[C@@H](OC(=O)C12CCC(C)(C(=O)O1)C2(C)C)[C@@H](OC(=O)C12CCC(C)(C(=O)O1)C2(C)C)[C@H](C)S3` (stereo partly drawn), the CC50 in series [1] was 1840 nM. Also, the EC50 in series [2] came out at 38 nM. Further, the selectivity ratio in series [3] was determined as 48.
On to `CCc1cc(=O)c2ccc3c(c2o1)[C@@H](OC(=O)C12CCC(C)(C(=O)O1)C2(C)C)[C@@H](OC(=O)C12CCC(C)(C(=O)O1)C2(C)C)C(C)(C)S3` (stereo partly drawn), for which the CC50 in series [1] stood at 5400 nM. Besides, in series [2], the EC50 stood at 54 nM. Also, the selectivity ratio in series [3] came to 100.
As for `CCc1cc(=O)c2ccc3c(c2o1)[C@H](OC(=O)C12CCC(C)(C(=O)O1)C2(C)C)[C@H](OC(=O)C12CCC(C)(C(=O)O1)C2(C)C)[C@@H](C)S3` (stereo partly drawn), the CC50 in series [1] was found to be 3830 nM. The EC50 in series [2] is 184 nM. The selectivity ratio in series [3] came out at 20.8.
The corresponding values for `Cc1cc(=O)oc2c3c(ccc12)SC(C)(C)[C@@H](OC(=O)[C@@]12CC[C@@](C)(C(=O)O1)C2(C)C)[C@H]3OC(=O)[C@@]12CC[C@@](C)(C(=O)O1)C2(C)C` are greater than 30600 nM, 8590 nM and greater than 3.6.
Turning to `CCc1cc(=O)c2ccc3c(c2o1)[C@@H](OC(=O)C12CCC(C)(C(=O)O1)C2(C)C)[C@@H](OC(=O)C12CCC(C)(C(=O)O1)C2(C)C)C(C)(C)O3` (stereo partly drawn), the selectivity ratio in series [3] was 119.
`Cc1cc(=O)oc2c3c(ccc12)SC(C)(C)[C@H](OC(=O)[C@@]12CC[C@@](C)(C(=O)O1)C2(C)C)[C@@H]3OC(=O)[C@@]12CC[C@@](C)(C(=O)O1)C2(C)C`: in series [2], the EC50 came out at 128 nM. For the same molecule, in series [3], the selectivity ratio was greater than 238.
For the molecule `CCc1cc(=O)c2ccc3c(c2o1)[C@@H](OC(=O)C12CCC(C)(C(=O)O1)C2(C)C)[C@@H](OC(=O)C12CCC(C)(C(=O)O1)C2(C)C)[C@H](C)O3` (stereo partly drawn), the CC50 in series [1] was determined as 4550 nM. The EC50 in series [2] is 30 nM. Moreover, the selectivity ratio in series [3] is 153.
